Measurements published in ChEMBL document CHEMBL1667838, “Spirodiketopiperazine-based CCR5 antagonist: discovery of an antiretroviral drug candidate” (Bioorg Med Chem Lett, 2011).
Values after ≈ are worked out from the molar mass of the structure shown.

Tests used:
Cytochrome P450 3A4 [1] = biological target: T1, Cytochrome P450 3A4 (Homo sapiens, UniProt P08684); assay: Inhibition of CYP3A4; type: ADME
How it was run: (§1)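 Inhibition tested separately against P450 isoforms 2C9, 2D6 and 3A4, with test concentrations up to 30 μM.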

[2] = Half life in rat at 10 mg/kg, po; type: ADME, organism-based; design: dose 10 mg/kg, route oral; conditions: in vivo
How it was run: (§2)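 Single-dose oral and intravenous administration in rats. Plasma PK parameters were derived from these dosings: clearance and Vss after iv dosing, and Cmax and AUC after oral dosing.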

[3] = Clearance in rat at 3 mg/kg, iv; type: ADME, organism-based; design: dose 3 mg/kg, route intravenous; conditions: in vivo
Rattus norvegicus [4] = assay: (§3) AUC in rat at 3 mg/kg, iv; type: ADME, organism-based, Plasma; design: dose 3 mg/kg, route intravenous; conditions: in vivo; how it was run: as §2
[5] = Cmax in rat at 10 mg/kg, po; type: ADME, organism-based; design: dose 10 mg/kg, route oral; conditions: in vivo
[6] = Half life in rat at 3 mg/kg, iv; type: ADME, organism-based; design: dose 3 mg/kg, route intravenous; conditions: in vivo
Cytochrome P450 2D6 = Cytochrome P450 2D6 (Homo sapiens, UniProt P10635); assay: Inhibition of CYP2D6; type: ADME; how it was run: as §1
Cytochrome P450 2C9 = Cytochrome P450 2C9 (Homo sapiens, UniProt P11712); assay: Inhibition of CYP2C9; type: ADME; how it was run: as §1
Rattus norvegicus [7] = assay: (§4) AUC in rat at 10 mg/kg, po; type: ADME, organism-based, Plasma; design: dose 10 mg/kg, route oral; conditions: in vivo
Rattus norvegicus [8] = assay: (§5) Oral bioavailability in rat at 10 mg/kg; type: ADME, organism-based; conditions: in vivo; how it was run: as §2
[9] = as §4; type: ADME, organism-based, Plasma; design: dose 10 mg/kg, route oral; conditions: plasma
[10] = Solubility of the compound; type: physicochemical
How it was run: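 Kinetic aqueous solubility, determined at pH 6.8 and reported in […].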

Caco-2 = assay: Permeability across human Caco2 cell membrane; type: ADME, cell-based
[11] = as §3; type: ADME, organism-based, Plasma; design: dose 3 mg/kg, route intravenous; conditions: plasma; how it was run: as §2
[12] = as §5; type: ADME, organism-based; conditions: in vivo; how it was run: as §2
[13] = system: Human immunodeficiency virus 1; assay: Antiviral activity against R5 tropic HIV1 Ba-L infected in human PBMC assessed as inhibition of […] antigen expression; type: functional, organism-based; conditions: Human immunodeficiency virus 1, Ba-L
[14] = system: Human immunodeficiency virus 1; assay: Antiviral activity against multidrug-resistant R5 tropic HIV1 MM infected in human PBMC assessed as inhibition of […] antigen expression; type: functional, organism-based; conditions: Human immunodeficiency virus 1, MM
Cytochrome P450 3A4 [15] = biological target: T1, Cytochrome P450 3A4; assay: Inhibition of CYP3A4 upto 30 uM; type: ADME; how it was run: as §1
[16] = biological target: C-C chemokine receptor type 5 (Homo sapiens, UniProt P51681); assay: Antagonist activity at human CCR5 expressed in CHO cells assessed as inhibition of MIP-1alpha-induced calcium mobilization Ca assay; type: functional, cell-based
[17] = Aqueous solubility of the compound at pH 6.8; type: physicochemical; conditions: buffer
How it was run: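 Kinetic aqueous solubility at pH 6.8, reported in μg/mL.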

T1 sequence (P08684 whole entry, canonical isoform): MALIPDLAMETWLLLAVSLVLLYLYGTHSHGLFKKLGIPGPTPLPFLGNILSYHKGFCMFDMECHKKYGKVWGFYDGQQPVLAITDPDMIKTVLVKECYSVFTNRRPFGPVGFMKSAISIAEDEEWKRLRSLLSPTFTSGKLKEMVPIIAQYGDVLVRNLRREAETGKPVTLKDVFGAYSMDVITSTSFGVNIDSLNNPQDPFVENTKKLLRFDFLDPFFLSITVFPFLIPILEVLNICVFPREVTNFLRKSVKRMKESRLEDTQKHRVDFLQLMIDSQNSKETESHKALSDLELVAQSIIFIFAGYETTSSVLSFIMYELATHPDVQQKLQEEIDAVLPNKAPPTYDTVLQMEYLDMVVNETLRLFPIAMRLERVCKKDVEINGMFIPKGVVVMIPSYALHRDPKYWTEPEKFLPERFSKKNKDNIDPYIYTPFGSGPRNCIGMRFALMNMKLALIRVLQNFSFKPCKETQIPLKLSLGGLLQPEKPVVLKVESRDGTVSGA
Sequence of Cytochrome P450 2C9 (P11712 whole entry): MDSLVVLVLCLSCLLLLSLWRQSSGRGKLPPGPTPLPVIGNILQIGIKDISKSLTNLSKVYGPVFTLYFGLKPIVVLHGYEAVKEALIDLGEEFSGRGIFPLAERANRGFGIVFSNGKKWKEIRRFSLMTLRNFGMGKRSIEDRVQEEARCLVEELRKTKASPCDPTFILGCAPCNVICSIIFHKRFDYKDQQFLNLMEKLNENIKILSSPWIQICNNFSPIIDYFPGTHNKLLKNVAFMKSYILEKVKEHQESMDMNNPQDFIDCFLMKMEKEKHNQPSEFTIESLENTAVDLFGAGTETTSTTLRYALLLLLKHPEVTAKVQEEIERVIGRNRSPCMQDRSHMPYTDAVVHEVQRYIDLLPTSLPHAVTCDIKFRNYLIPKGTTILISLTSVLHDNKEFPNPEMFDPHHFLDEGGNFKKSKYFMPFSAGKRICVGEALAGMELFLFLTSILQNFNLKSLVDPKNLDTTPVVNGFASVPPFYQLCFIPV
Sequence of Cytochrome P450 2D6 (P10635 whole entry): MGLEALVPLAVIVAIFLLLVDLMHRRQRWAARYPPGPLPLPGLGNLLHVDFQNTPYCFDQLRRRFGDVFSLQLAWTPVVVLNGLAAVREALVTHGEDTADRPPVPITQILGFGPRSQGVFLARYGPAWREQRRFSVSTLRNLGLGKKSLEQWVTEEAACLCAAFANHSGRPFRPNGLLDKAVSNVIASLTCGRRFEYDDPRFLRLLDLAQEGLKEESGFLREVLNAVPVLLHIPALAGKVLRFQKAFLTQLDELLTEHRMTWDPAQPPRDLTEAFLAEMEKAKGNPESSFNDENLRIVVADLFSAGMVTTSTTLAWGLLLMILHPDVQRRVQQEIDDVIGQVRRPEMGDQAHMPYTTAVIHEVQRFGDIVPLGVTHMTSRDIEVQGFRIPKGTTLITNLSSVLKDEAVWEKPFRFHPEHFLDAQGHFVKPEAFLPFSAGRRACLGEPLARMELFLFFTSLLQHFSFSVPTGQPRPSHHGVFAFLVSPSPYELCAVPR
Sequence of C-C chemokine receptor type 5 (P51681 whole entry): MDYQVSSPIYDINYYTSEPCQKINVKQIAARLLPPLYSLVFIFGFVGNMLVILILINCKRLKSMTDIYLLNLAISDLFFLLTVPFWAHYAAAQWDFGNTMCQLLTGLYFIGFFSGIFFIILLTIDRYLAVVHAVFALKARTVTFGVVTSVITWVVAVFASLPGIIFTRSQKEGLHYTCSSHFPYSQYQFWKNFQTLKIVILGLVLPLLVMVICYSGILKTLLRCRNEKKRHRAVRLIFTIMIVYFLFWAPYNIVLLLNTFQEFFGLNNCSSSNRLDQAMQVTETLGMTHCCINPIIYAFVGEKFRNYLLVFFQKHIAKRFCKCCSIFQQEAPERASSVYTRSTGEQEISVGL

SMILES | IC50 (Cytochrome P450 3A4 [1]) [µM] | half-life [2] [min] | Cmax [5] [ng/mL] | IC50 (Cytochrome P450 2D6) [µM] | IC50 (Cytochrome P450 2C9) [µM] | AUC [9] [ng·h/mL] | solubility [10] [µM] | bioavailability [12] [%] | further results
CCCCN1C(=O)[C@H](CC2CCCCC2)NC(=O)C12CCN(Cc1ccc(Oc3ccc(C(=O)O)cc3)cc1)CC2.Cl | 24.9 | 48.4 | 2400 | > 30 | 8.8 | – | – | – | clearance [3]: 16 mL/min/kg; AUC (Rattus norvegicus [4]): 3091 ng·h/mL; half-life [6]: 11.1 min; AUC (Rattus norvegicus [7]): 10532 ng·h/mL; F (Rattus norvegicus [8]): 34%
CCCCN1C(=O)[C@@H]([C@@H](O)C2CCCCC2)NC(=O)C12CCN(Cc1ccc(Oc3ccc(C(=O)O)cc3)cc1)CC2.Cl | > 30 | 35.2 | 70 | > 30 | 18 | 67.5 | 81 | – | –
CCCCN1C(=O)[C@H]([C@H](O)C2CCCCC2)NC(=O)C12CCN(Cc1ccc(Oc3ccc(C(=O)O)cc3)cc1)CC2 | > 30 | 14.4 | 280 | > 30 | > 30 | 126 | 85 (≈ 49.1 µg/mL) | – | permeability (Caco-2): 1.6 ×10⁻⁶ cm/s
CCCCN1C(=O)[C@H]([C@@H](O)C2CCCCC2)NC(=O)C12CCN(Cc1ccc(Oc3ccc(C(=O)O)cc3)cc1)CC2.Cl | > 30 | 19.2 | 260 | > 30 | > 30 | 213 | 80 | 6.5 | permeability (Caco-2): 2.1 ×10⁻⁶ cm/s; clearance [3]: 50.9 mL/min/kg; AUC [11]: 988 ng·h/mL; half-life [6]: 16.2 min
Cc1ccc(-c2ccc3c(c2)C=C(C(=O)Nc2ccc(C[N+](C)(C)C4CCOCC4)cc2)CCC3)cc1 | – | – | – | – | – | – | – | – | IC50 [13]: 0.028 µM; IC50 [14]: 0.014 µM
CCCCN1C(=O)[C@@H]([C@H](O)C2CCCCC2)NC(=O)C12CCN(Cc1ccc(Oc3ccccc3)cc1)CC2.Cl | > 30 | – | – | 9.8 | 3.7 | – | – | – | inhibition (INH) (Cytochrome P450 3A4 [15]): Not Active
CCCCN1C(=O)[C@@H]([C@H](O)C(C)C)NC(=O)C12CCN(Cc1ccc(Oc3ccccc3)cc1)CC2 | > 30 | – | – | > 30 | > 30 | – | – | – | IC50 [16]: 0.084 µM
Cc1c(O)cccc1C(=O)N[C@@H](CSc1ccccc1)[C@H](O)CN1C[C@H]2CCCC[C@H]2C[C@H]1C(=O)NC(C)(C)C | – | – | – | – | – | – | – | – | IC50 [14]: > 1 µM
CCCCN1C(=O)C(CC2CCCCC2)NC(=O)C12CCN(Cc1ccc(Oc3ccccc3)cc1)CC2.Cl (racemic) | – | 103 | – | 7.8 | 5.5 | – | – | 1.9 | solubility [17]: < 0.2 µg/mL; AUC (Rattus norvegicus [4]): 400 ng·h/mL
CCCCN1C(=O)C(CC(C)C)NC(=O)C12CCN(Cc1ccc(Oc3ccccc3)cc1)CC2.Cl (racemic) | 19.7 | 75.7 | – | 4.6 | 5.9 | – | – | 1.3 | AUC (Rattus norvegicus [4]): 372 ng·h/mL
CCCCN1C(=O)[C@@H]([C@H](O)C2CCCCC2)NC(=O)C12CCN(Cc1ccc(Oc3ccc(C(=O)O)cc3)cc1)CC2.Cl [APLAVIROC HYDROCHLORIDE] | > 30 | 120 | 2360 | > 30 | > 30 | 3420 | 70 | 23 | permeability (Caco-2): 3.8 ×10⁻⁶ cm/s; clearance [3]: 11.3 mL/min/kg; AUC [11]: 4400 ng·h/mL; half-life [6]: 21.8 min
COC[C@@H](c1ccc(C(F)(F)F)cc1)N1CCN(C2(C)CCN(C(=O)c3c(C)ncnc3C)CC2)C[C@@H]1C [VICRIVIROC] | – | – | – | – | – | – | – | – | IC50 [13]: 0.004 µM; IC50 [14]: 0.003 µM
